Data published in ChEMBL document CHEMBL2057140, “Design, synthesis, biological evaluation and molecular modeling of novel 1,3,4-oxadiazole derivatives based on Vanillic acid as potential immunosuppressive agents” (Bioorg Med Chem, 2012).
Activity calls are given as the source filed them. The calls are words filed in the database; no cut-off is given here.

Legend:
T-cell [1] = test: Selectivity index ratio of CC50 for BALB/c mouse lymph node cells to IC50 for BALB/c mouse ConA-induced T cell proliferation; assay type: functional
In short: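 Ratio of the lymph node cell CC₅₀ from the 24 h MTT cytotoxicity assay to the IC₅₀ against ConA-stimulated proliferation from the 72 h MTT assay.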

[2] = Cytotoxicity against BALB/c mouse lymph node cells after 24 hrs by MTT assay; assay type: cell-based
In short: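 Fresh BALB/C mouse lymph node cells, 5 × 10⁵ per well, given compounds at […] for 24 h at 37 °C, 5% CO₂; untreated cells served as control. MTT (4 mg/mL in PBS) added for the final 4 h, formazan dissolved in DMSO, absorbance read at 570 nm; CC₅₀ reported with SD.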

[3] = Immunosuppressive activity in BALB/c mouse T cells assessed as inhibition of ConA-induced T cell proliferation incubated 24 hrs post ConA-induction for 72 hrs by MTT assay; assay type: functional, cell-based
In short: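 BALB/C lymph node cells, 5 × 10⁵ per well, stimulated with ConA at […] for 24 h, then left untreated or given compounds for 72 h. MTT (4 mg/mL in PBS) added for the last 4 h; proliferation read by MTT and IC₅₀ reported with SD.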

[4] = target: Phosphatidylinositol 4,5-bisphosphate 3-kinase catalytic subunit gamma isoform (Homo sapiens, UniProt P48736); test: Inhibition of PI3Kgamma after 4 hrs
Sequence of Phosphatidylinositol 4,5-bisphosphate 3-kinase catalytic subunit gamma isoform (P48736 whole entry, canonical isoform): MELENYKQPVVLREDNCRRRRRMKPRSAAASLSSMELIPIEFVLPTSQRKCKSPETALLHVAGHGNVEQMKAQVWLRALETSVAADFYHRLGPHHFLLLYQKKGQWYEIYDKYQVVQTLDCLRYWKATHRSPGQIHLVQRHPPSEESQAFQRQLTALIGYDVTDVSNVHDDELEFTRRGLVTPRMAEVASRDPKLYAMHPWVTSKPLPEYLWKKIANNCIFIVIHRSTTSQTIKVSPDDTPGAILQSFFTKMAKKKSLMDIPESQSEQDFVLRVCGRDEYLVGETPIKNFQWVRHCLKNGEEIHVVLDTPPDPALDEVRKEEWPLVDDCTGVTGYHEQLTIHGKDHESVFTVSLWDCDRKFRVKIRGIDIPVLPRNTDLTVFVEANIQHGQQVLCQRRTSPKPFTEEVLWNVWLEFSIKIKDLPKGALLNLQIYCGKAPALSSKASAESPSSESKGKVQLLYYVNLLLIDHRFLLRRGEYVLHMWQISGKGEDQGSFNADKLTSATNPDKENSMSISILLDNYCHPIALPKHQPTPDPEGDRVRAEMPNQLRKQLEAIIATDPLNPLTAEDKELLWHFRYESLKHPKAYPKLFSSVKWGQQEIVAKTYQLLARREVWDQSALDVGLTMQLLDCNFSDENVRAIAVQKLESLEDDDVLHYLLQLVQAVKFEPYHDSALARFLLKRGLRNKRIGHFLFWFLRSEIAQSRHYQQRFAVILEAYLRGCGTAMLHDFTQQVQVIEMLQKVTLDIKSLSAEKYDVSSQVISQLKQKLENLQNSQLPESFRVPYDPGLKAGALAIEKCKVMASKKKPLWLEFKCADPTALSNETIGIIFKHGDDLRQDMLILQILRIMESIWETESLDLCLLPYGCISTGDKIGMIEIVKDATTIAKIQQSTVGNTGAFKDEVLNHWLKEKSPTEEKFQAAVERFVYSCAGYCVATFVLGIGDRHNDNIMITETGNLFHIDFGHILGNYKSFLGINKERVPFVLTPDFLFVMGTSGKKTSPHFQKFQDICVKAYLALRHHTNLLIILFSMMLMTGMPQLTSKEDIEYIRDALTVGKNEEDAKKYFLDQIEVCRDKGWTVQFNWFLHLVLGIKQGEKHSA

T-cell [5] = test: Induction of apoptosis in BALB/c mouse ConA-activated T cells assessed as early apoptotic cells at 25 uM incubated 24 hrs-post ConA-activation for 24 hrs by AnnexinV-FITC based flow cytometry relative to vehicle treated control; assay type: functional
In short: (§1)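 Lymph node cells, 3 × 10⁶ per well, stimulated with ConA at […] for 24 h, then exposed to compound at 0.25, 2.5 or 25 µM for 24 h. Cells harvested, stained with Annexin V-FITC and propidium iodide, and apoptotic fraction measured by flow cytometry.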

T-cell [6] = test: Induction of apoptosis in BALB/c mouse ConA-activated T cells assessed as early apoptotic cells at 2.5 uM incubated 24 hrs-post ConA-activation for 24 hrs by AnnexinV-FITC based flow cytometry relative to vehicle treated control; assay type: functional; in short: as §1
T-cell [7] = test: Induction of apoptosis in BALB/c mouse ConA-activated T cells assessed as early apoptotic cells at 0.25 uM incubated 24 hrs-post ConA-activation for 24 hrs by AnnexinV-FITC based flow cytometry relative to vehicle treated control; assay type: functional; in short: as §1
T-cell [8] = test: Induction of apoptosis in BALB/c mouse ConA-activated T cells incubated 24 hrs-post ConA-activation for 24 hrs by AnnexinV-FITC based flow cytometry; assay type: functional; in short: as §1
Mus musculus [9] = species: Mus musculus; test: Inhibition of PI3K-mediated AKT inhibition in BALB/c mouse lymph node cells assessed as reduction in ConA-induced IL1 production at 5 uM incubated for 2 hrs prior to ConA-indution measured after 22 hrs by ELISA
In short: (§2)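 Mouse lymph node cells kept in DMEM with 10% FBS, penicillin and streptomycin at 37 °C, 5% CO₂. Pre-treated with compound at […] or vehicle for 2 h, then with ConA at […] for 22 h. Media centrifuged, and IL-1, IL-6 and IL-10 quantified by mouse ELISA kits.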

Mus musculus [10] = species: Mus musculus; test: Inhibition of PI3K-mediated AKT inhibition in BALB/c mouse lymph node cells assessed as reduction in ConA-induced IL6 production at 5 uM incubated for 2 hrs prior to ConA-indution measured after 22 hrs by ELISA; in short: as §2
Mus musculus [11] = species: Mus musculus; test: Inhibition of PI3K-mediated AKT inhibition in BALB/c mouse lymph node cells assessed as reduction in ConA-induced IL10 production at 5 uM incubated for 2 hrs prior to ConA-indution measured after 22 hrs by ELISA; in short: as §2

Compound | Ratio CC50/IC50 (T-cell [1]) | CC50 at 24 h [2] [µM] | IC50 [3] [µM] | other results
C/C=C/C[C@@H](C)[C@@H](O)[C@H]1C(=O)N[C@@H](CC)C(=O)N(C)CC(=O)N(C)[C@@H](CC(C)C)C(=O)N[C@@H](C(C)C)C(=O)N(C)[C@@H](CC(C)C)C(=O)N[C@@H](C)C(=O)N[C@H](C)C(=O)N(C)[C@@H](CC(C)C)C(=O)N(C)[C@@H](CC(C)C)C(=O)N(C)[C@@H](C(C)C)C(=O)N1C [CYCLOSPORINE] | 82.19 | – | – | –
COc1cc(-c2nnc(SCc3ccccc3[N+](=O)[O-])o2)ccc1O | 34.45 | 331 | 9.6 | –
COc1cc(-c2nnc(SCc3ccccc3Cl)o2)ccc1OCc1ccccc1Cl | 8.67 | 144 | 10.6 | –
COc1cc(-c2nnc(SCc3cccc(Br)c3)o2)ccc1OCc1cccc(Br)c1 | 17.66 | 161 | 9.12 | –
COc1cc(-c2nnc(SCc3ccccc3Br)o2)ccc1OCc1ccccc1Br | 17.33 | 151 | 8.71 | –
COc1cccc(CSc2nnc(-c3ccc(O)c(OC)c3)o2)c1 | 52.55 | 389 | 7.41 | IC50 [4]: 2.87 µM
COc1cc(-c2nnc(SCc3ccc(F)cc3)o2)ccc1OCc1ccc(F)cc1 | 11.89 | 153 | 12.9 | –
COc1cc(-c2nnc(SCc3ccccc3)o2)ccc1O | 168.83 | 211 | 1.25 | Activity (T-cell [5]): 4.98%; Activity (T-cell [6]): 4.34%; Activity (T-cell [7]): 2.43%; Activity (T-cell [8]): Dose-dependent effect; inhibition (Mus musculus [9]): Active; inhibition (Mus musculus [10]): Active; inhibition (Mus musculus [11]): Active; IC50 [4]: 1.34 µM
COc1cc(-c2nnc(SCc3cccc([N+](=O)[O-])c3)o2)ccc1O | 24.59 | 392 | 16 | –
COc1cc(-c2nnc(SCc3cccc(Cl)c3)o2)ccc1O | 56.74 | 470 | 8.29 | –
COc1cc(-c2nnc(SCc3ccc(Br)cc3)o2)ccc1O | 51.58 | 455 | 8.83 | –
COc1cc(-c2nnc(SCc3ccc(F)cc3F)o2)ccc1OCc1ccc(F)cc1F | 14.1 | 182 | 12.9 | –
COc1cc(-c2nnc(SCc3ccc(Br)cc3)o2)ccc1OCc1ccc(Br)cc1 | 12.99 | 225 | 17.3 | –
COc1cc(-c2nnc(SCc3ccccc3Br)o2)ccc1O | 20.42 | 363 | 17.8 | –
COc1cc(-c2nnc(SCc3ccc(Cl)cc3)o2)ccc1OCc1ccc(Cl)cc1 | 5 | 136 | 17.2 | –
COc1cc(-c2nnc(SCc3ccccc3F)o2)ccc1OCc1ccccc1F | 35.89 | 171 | 4.76 | inhibition (Mus musculus [9]): Active; inhibition (Mus musculus [10]): Active; inhibition (Mus musculus [11]): Active; IC50 [4]: 5.12 µM
COc1cc(-c2nnc(SCc3ccccc3)o2)ccc1OCc1ccccc1 | 14.79 | 197 | 13.3 | –
COc1cc(-c2nnc(SCc3cccc(Br)c3)o2)ccc1O | 7.95 | 382 | 48.1 | –

Compound | Ratio CC50/IC50 (T-cell [1]) | CC50 at 24 h [2] [µM] | IC50 [3] [µM] | other results
COc1cc(-c2nnc(SCc3c(F)cccc3F)o2)ccc1OCc1c(F)cccc1F | 34.21 | 179 | 5.22 | IC50 [4]: 5.74 µM
COc1cc(-c2nnc(SCc3ccccc3Cl)o2)ccc1O | 66.94 | 564 | 8.43 | –
COc1cc(-c2nnc(SCc3ccccc3C)o2)ccc1OCc1ccccc1C | 15.19 | 195 | 18.9 | –
COc1cc(-c2nnc(SCc3ccc(F)cc3F)o2)ccc1O | 53.67 | 520 | 9.69 | –
COc1cccc(COc2ccc(-c3nnc(SCc4cccc(OC)c4)o3)cc2OC)c1 | 24.04 | 242 | 10.1 | –
COc1cc(-c2nnc(SCc3cccc(Cl)c3)o2)ccc1OCc1cccc(Cl)c1 | 11.23 | 178 | 15.8 | –
COc1cc(-c2nnc(SCc3cc(F)cc(F)c3)o2)ccc1OCc1cc(F)cc(F)c1 | 18.49 | 266 | 14.4 | –
COc1cc(-c2nnc(SCc3c(F)cccc3F)o2)ccc1O | 57.1 | 575 | 10.1 | –
COc1cc(-c2nnc(SCc3ccc([N+](=O)[O-])cc3)o2)ccc1OCc1ccc([N+](=O)[O-])cc1 | 20.48 | 156 | 7.6 | –
COc1cc(-c2nnc(SCc3ccc(C)cc3)o2)ccc1OCc1ccc(C)cc1 | 30.38 | 275 | 9.06 | –
COc1cc(-c2nnc(SCc3ccccc3F)o2)ccc1O | 81.82 | 474 | 5.79 | –
COc1cc(-c2nnc(SCc3ccc(Cl)cc3)o2)ccc1O | 43.35 | 480 | 11.1 | –
COc1cc(-c2nnc(SCc3ccc([N+](=O)[O-])cc3)o2)ccc1O | 48.6 | 688 | 14.2 | –
COc1cc(-c2nnc(SCc3ccc(C)cc3)o2)ccc1O | 88.5 | 549 | 6.21 | IC50 [4]: 7.41 µM
COc1cc(-c2nnc(SCc3cccc([N+](=O)[O-])c3)o2)ccc1OCc1cccc([N+](=O)[O-])c1 | 13.75 | 168 | 12.2 | –
COc1cc(-c2nnc(SCc3ccc(F)cc3)o2)ccc1O | 83.62 | 685 | 8.19 | –
COc1cc(-c2nnc(SCc3ccccc3C)o2)ccc1O | 70.36 | 592 | 8.42 | IC50 [4]: 6.48 µM
